Results reported in ChEMBL document CHEMBL1132376, “Synthesis, structure-activity relationships, and RARgamma-ligand interactions of nitrogen heteroarotinoids” (J Med Chem, 1999).
pEC50: −log10 of the molar value.

Legend:
CC-1 [1] = test: Percent inhibition of CC-1 cervical cell proliferation; format: functional, Homo sapiens
Outline: (§1)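 Carcinoma cell lines were seeded at 2000–4000 cells/well and dosed the next day at 10 µM against a DMSO control. After 72 h cells were TCA-fixed, SRB-stained and the dye solubilized in Tris-HCl, then OD was read. Triplicates were averaged, and % inhibition = (1 − treated/control OD) × 100.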

Caov-3 cell line = test: Percent of growth inhibition of Cell line Caov-3(Ovarian) by the compound; format: functional, Homo sapiens; outline: as §1
[2] = target: T1, Retinoic acid receptor alpha (Homo sapiens, UniProt P10276); test: Transcriptional activation in CV-1 cells expressing human Retinoic acid receptor alpha; format: functional, cell-based
T1 sequence (P10276 whole entry): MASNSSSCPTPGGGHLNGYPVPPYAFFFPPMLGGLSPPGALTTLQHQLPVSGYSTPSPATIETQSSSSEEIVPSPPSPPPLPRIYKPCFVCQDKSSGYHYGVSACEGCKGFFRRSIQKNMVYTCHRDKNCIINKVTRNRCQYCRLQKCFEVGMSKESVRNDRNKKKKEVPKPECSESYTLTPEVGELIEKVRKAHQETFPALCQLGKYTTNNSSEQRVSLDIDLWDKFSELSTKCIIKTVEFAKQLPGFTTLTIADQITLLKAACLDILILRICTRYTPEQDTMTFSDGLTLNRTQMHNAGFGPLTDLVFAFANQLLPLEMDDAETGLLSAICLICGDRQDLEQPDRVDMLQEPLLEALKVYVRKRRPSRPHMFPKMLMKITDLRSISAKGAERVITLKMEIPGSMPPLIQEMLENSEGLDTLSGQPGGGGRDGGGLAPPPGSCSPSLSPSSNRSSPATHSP
Outline: (§2)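 CV-1 cells were cotransfected with a human RAR or mouse RXR subtype vector, βRARE-tk-CAT reporter and β-gal internal control. Retinoids were applied at 10^-10–10^-5 M (0.1% DMSO) for 24 h, then CAT/β-gal was measured by ELISA. Potency is the concentration giving half of the agent's own maximal activity. Triplicates were run in at least two experiments.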

[3] = target: T2, Retinoic acid receptor alpha (Homo sapiens) (UniProt P10276); test: Percent transcriptional activation relative to 9-cis RA in CV-1 cells expressing Retinoic acid receptor RAR alpha; format: functional, cell-based
T2 sequence (whole entry): T1 sequence (P10276 whole entry)
Outline: (§3)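 CV-1 cells were transiently cotransfected with a human RARα/β/γ or mouse RXRα/β/γ expression vector (100 ng), βRARE-tk-CAT reporter (500 ng) and β-gal control (100 ng). Retinoids (10^-10–10^-5 M, 0.1% DMSO) were added 16–18 h later for 24 h, and CAT and β-gal were read by ELISA. Efficacy = maximal activity ÷ 9-cis-RA maximal activity. Triplicates were run in at least two experiments.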

[4] = target: T3, Retinoic acid receptor beta (Homo sapiens, UniProt P10826); test: Transcriptional activation in CV-1 cells expressing Retinoic acid receptor RAR beta; format: functional, cell-based; outline: as §2
T3 sequence (P10826 whole entry): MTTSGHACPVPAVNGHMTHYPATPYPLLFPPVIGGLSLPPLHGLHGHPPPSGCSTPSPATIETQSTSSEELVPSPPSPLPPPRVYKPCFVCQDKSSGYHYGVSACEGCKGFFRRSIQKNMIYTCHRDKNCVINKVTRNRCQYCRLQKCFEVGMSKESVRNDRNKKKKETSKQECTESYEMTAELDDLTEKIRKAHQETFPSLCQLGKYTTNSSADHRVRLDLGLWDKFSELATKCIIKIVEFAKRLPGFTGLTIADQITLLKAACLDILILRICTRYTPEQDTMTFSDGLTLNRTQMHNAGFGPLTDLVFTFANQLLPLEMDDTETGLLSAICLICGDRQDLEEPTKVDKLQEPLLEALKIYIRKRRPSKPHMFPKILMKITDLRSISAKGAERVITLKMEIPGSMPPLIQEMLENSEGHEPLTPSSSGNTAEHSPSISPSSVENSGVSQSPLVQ

[5] = target: T4, Retinoic acid receptor beta (Homo sapiens) (UniProt P10826); test: Percent transcriptional activation relative to 9-cis RA in CV-1 cells expressing Retinoic acid receptor RAR beta; format: functional, cell-based; outline: as §3
T4 sequence (whole entry): T3 sequence (P10826 whole entry)

[6] = Percent transcriptional activation relative to 9-cis RA in CV-1 cells expressing Retinoic acid receptor RAR gamma; format: functional, Homo sapiens; outline: as §3
SK-OV-3 = test: Percent of growth inhibition of Cell line SKOV-3(Ovarian) by the compound; format: functional, Homo sapiens; outline: as §1
SiHa = test: Percent of growth inhibition of Cell line SiHa (Cervix) by the compound; format: functional, Homo sapiens; outline: as §1
[7] = target: T5, Retinoic acid receptor RXR-gamma (Mus musculus, UniProt P28705); test: Transcriptional activation in CV-1 cells expressing Retinoid X receptor RXR gamma; format: functional, cell-based; outline: as §2
T5 sequence (P28705 whole entry): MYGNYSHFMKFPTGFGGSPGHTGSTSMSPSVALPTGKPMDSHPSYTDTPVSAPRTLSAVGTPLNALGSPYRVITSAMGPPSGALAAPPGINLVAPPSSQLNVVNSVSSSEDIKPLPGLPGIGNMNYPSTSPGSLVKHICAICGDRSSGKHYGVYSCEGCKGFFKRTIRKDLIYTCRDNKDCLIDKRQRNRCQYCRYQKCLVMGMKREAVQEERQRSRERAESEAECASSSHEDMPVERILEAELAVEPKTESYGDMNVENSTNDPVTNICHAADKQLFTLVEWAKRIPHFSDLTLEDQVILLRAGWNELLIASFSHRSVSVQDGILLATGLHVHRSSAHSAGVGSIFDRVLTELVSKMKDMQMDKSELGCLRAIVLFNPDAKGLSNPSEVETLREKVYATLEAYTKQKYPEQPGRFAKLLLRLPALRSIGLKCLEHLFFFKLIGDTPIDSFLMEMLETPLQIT

[8] = target: T6, Retinoic acid receptor RXR-gamma (Mus musculus) (UniProt P28705); test: Percent transcriptional activation relative to 9-cis RA in CV-1 cells expressing Retinoid X receptor RXR gamma; format: functional, cell-based; outline: as §3
T6 sequence (whole entry): T5 sequence (P28705 whole entry)

[9] = target: T7, Retinoic acid receptor RXR-beta (Mus musculus, UniProt P28704); test: Transcriptional activation in CV-1 cells expressing Retinoid X receptor RXR beta; format: functional, cell-based; outline: as §2
T7 sequence (P28704 whole entry): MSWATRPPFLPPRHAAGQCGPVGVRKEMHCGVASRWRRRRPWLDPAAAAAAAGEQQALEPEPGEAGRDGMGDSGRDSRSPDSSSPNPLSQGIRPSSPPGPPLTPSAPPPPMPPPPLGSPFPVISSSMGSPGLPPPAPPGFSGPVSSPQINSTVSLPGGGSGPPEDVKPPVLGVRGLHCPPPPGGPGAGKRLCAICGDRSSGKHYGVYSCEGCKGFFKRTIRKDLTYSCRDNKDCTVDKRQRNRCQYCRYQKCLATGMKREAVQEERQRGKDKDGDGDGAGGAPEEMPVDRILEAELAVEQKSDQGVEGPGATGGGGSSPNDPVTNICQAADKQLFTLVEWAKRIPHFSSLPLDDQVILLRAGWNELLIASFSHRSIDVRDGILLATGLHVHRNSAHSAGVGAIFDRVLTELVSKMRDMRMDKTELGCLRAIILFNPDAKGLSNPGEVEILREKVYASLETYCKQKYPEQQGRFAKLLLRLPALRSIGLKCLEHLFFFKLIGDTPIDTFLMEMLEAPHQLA

[10] = target: T8, Retinoic acid receptor RXR-beta (Mus musculus) (UniProt P28704); test: Percent transcriptional activation relative to 9-cis RA in CV-1 cells expressing Retinoid X receptor RXR beta; format: functional, cell-based; outline: as §3
T8 sequence (whole entry): T7 sequence (P28704 whole entry)

SCC-2 = test: Percent of growth inhibition of Cell line SCC-2(Head and Neck) by the compound; format: functional, Homo sapiens; outline: as §1
SCC-38 = test: Percent of growth inhibition of Cell line SCC-38(Head and Neck) by the compound; format: functional, Homo sapiens; outline: as §1
SW 962 = test: Percent of growth inhibition of Cell line SW962 (Vulvar) by the compound; format: functional, Homo sapiens; outline: as §1
[11] = Transcriptional activation in CV-1 cells expressing Retinoid X receptor RXR alpha; format: functional, cell-based; outline: as §2
[12] = Percent transcriptional activation relative to 9-cis RA in CV-1 cells expressing Retinoid X receptor RXR alpha; format: functional, Mus musculus; outline: as §3
[13] = The compound was evaluated for Tissue Transglutaminase induction
Outline: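 HEL cells ((1–2) × 10^5/mL) were exposed to 10 µM retinoid for 48 h, washed in PBS and sonicated in Tris/NaCl/EDTA/PMSF buffer (pH 7.4). TGase was measured as Ca2+-dependent [14C]putrescine incorporation into N,N-dimethylcasein, counting acid-insoluble radioactivity, with Lowry protein. Efficacy is expressed relative to maximal t-RA activity.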

SW 954 = test: Percent of growth inhibition of Cell line SW954 (Vulvar) by the compound; format: functional, Homo sapiens; outline: as §1
CC-1 [14] = test: Percent of growth inhibition of Cell line CC-1(Cervix) by the compound; format: functional, Homo sapiens; outline: as §1
[15] = Transcriptional activation in CV-1 cells expressing Retinoic acid receptor RAR gamma; format: functional, cell-based; conditions: Homo sapiens; outline: as §2

SMILES | Inhibition (CC-1 [1]) | Inhibition (Caov-3 cell line) | pEC50 [2] | Efficacy [3] | pEC50 [4] | Efficacy [5] | Efficacy [6] | Inhibition (SK-OV-3) | Inhibition (SiHa) | pEC50 [7] | Efficacy [8] | pEC50 [9] | Efficacy [10] | Inhibition (SCC-2) | Inhibition (SCC-38) | Inhibition (SW 962) | pEC50 [11] | Efficacy [12] | Induction [13] | Inhibition (SW 954) | other results
CCOC(=O)c1ccc(OC(=O)c2ccc3c(c2)C(C)(C)CCN3C(C)C)cc1 | 15% | 13% | 6.66 | 59% | 7.39 | 71% | 0% | 2% | 25% | 7.57 | 47% | 7.33 | 45% | 24% | 25% | 25% | 7.92 | 62% | 49 | 49% | –
CCOC(=O)c1ccc(OC(=O)c2ccc3c(c2)C(C)(C)CCN3C)cc1 | 25% | 0% | 5.95 | 45% | 6.59 | 64% | 0% | 0% | 40% | 7.70 | 52% | 7.48 | 53% | 20% | 20% | 15% | 6.22 | 47% | 37 | 35% | –
CC1=C(/C=C/C(C)=C\C=C\C(C)=C\C(=O)O)C(C)(C)CCC1 [ALITRETINOIN] | – | 25% | – | – | – | – | – | 27% | 25% | – | – | – | – | 25% | 24% | 30% | – | – | – | 35% | Inhibition (CC-1 [14]): 15%
CCOC(=O)c1ccc(OC(=O)c2cc3c(cc2C)N(C)CCC3(C)C)cc1 | 20% | 10% | 6.10 | 64% | 7.04 | 63% | 103% | 0% | 26% | 7.31 | 52% | 7.15 | 55% | 20% | 20% | 80% | 6.99 | 53% | 49 | 77% | pEC50 [15]: 8.22
C/C(=C/c1ccc(C(=O)O)cc1)c1ccc2c(c1)C(C)(C)CCC2(C)C | – | 15% | – | – | – | – | – | 20% | – | – | – | – | – | – | – | 20% | – | – | – | 30% | –
